Results: ChEMBL document CHEMBL5303300, “EUbOPEN Chemogenomics Library - Multiplex” (2023)
Where “and” joins values, the source holds several entries; their conditions need not be identical. Identical values can stand only once.

Tested on: U2OS
Experiment: Multiplex assay against U2OS
Assay type: toxicity, cell-based
Details: human, number of replicates 2
Procedure, shortened: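 Imaging took place on a CQ1 microscope at 37°C and 5% CO2 once compound had been added to live cells stained at seeding with Hoechst33342, BioTracker Green Microtubule Cytoskeleton Dye, MitoTracker Red and Annexin V Alexa Fluor 680. CellPathfinder machine-learning gating classed cells as Hoechst high-intensity objects or normal cells, classed normal cells as having healthy, pyknosed or fragmented nuclei, and classed pyknosed cells as mitotic or apoptotic. Tubulin, mitochondrial-mass and membrane-permeability phenotypes are per cents of the healthy-nucleus cells.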

[1] = 12 h, 1 µM, compound concentration 1 uM
[2] = 12 h, 10 µM, compound concentration 10 uM
[3] = 24 h, 1 µM, compound concentration 1 uM
[4] = 24 h, 10 µM, compound concentration 10 uM
[5] = 48 h, 1 µM, compound concentration 1 uM
[6] = 48 h, 10 µM, compound concentration 10 uM

In the case of `CCNc1ccc(-c2nn(-c3ccccc3C)c3c2C(C)Cc2nc(NC(=O)OC)sc2-3)cn1.O=C(O)C(F)(F)F` (stereo not drawn), the “Population Apoptotic (%)” value [1] is reported as 72% and 80%, the “Population Fragmented Nuclei (%)” value [1] is reported as 14% and 11% and the “Population Healthy Nuclei (%)” value [1] is reported as 71% and 73%. The “Population Hoechst High Intensity Objects (%)” value [1] was 0% and 1%, the “Population Membrane Permeable-Phenotype (%)” value [1] was 5% and 2% and the “Population Mitochondria Different-Phenotype (%)” value [1] was 5% and 4%. The “Population Mitotic Cells (%)” value [1] was 27% and 20%, the “Population Normal (%)” value [1] was 100% and 98% and the “Population Pyknosed Nuclei (%)” value [1] was 14%. The “Population Tubulin-Different-Phenotype (%)” value [1] was 55% and 24%, the “Total Cell Count” value [1] was 200 and 68 and the “Population Apoptotic (%)” value [2] was 83% and 88%. The “Population Fragmented Nuclei (%)” value [2] was 32% and 18%, the “Population Healthy Nuclei (%)” value [2] was 25% and 55% and the “Population Hoechst High Intensity Objects (%)” value [2] was 0%. The “Population Membrane Permeable-Phenotype (%)” value [2] was 28% and 25%, the “Population Mitotic Cells (%)” value [2] was 16% and 11% and the “Population Normal (%)” value [2] was 100% and 99%. The “Population Pyknosed Nuclei (%)” value [2] was 42% and 25%, the “Population Tubulin-Different-Phenotype (%)” value [2] was 57% and 88% and the “Population Apoptotic (%)” value [3] was 84% and 75%. For the same molecule, the “Population Fragmented Nuclei (%)” value [3] was 14% and 6%, the “Population Healthy Nuclei (%)” value [3] was 63% and 74% and the “Population Hoechst High Intensity Objects (%)” value [3] was 0%. The “Population Membrane Permeable-Phenotype (%)” value [3] was 2% and 8%, the “Population Mitochondria Different-Phenotype (%)” value [3] was 9% and 2% and the “Population Mitotic Cells (%)” value [3] was 15% and 25%. For the same molecule, the “Population Normal (%)” value [3] was 100%, the “Population Pyknosed Nuclei (%)” value [3] was 21% and 19% and the “Population Tubulin-Different-Phenotype (%)” value [3] was 58% and 34%. For the same molecule, the “Total Cell Count” value [3] was 176 and 63, the “Population Apoptotic (%)” value [4] was 72% and 89% and the “Population Healthy Nuclei (%)” value [4] was 18% and 39%. For the same molecule, the “Population Hoechst High Intensity Objects (%)” value [4] was 0%, the “Population Membrane Permeable-Phenotype (%)” value [4] was 14% and 32% and the “Population Mitochondria Different-Phenotype (%)” value [4] was 28% and 63%. The “Population Mitotic Cells (%)” value [4] was 27% and 10%, the “Population Normal (%)” value [4] was 100% and 99% and the “Population Pyknosed Nuclei (%)” value [4] was 29% and 45%. The “Population Tubulin-Different-Phenotype (%)” value [4] was 42% and 83%, the “Population Apoptotic (%)” value [5] was 72% and 80% and the “Population Fragmented Nuclei (%)” value [5] was 9% and 7%. For the same molecule, the “Population Healthy Nuclei (%)” value [5] was 52% and 57%, the “Population Hoechst High Intensity Objects (%)” value [5] was 0% and 1% and the “Population Membrane Permeable-Phenotype (%)” value [5] was 6% and 7%. For the same molecule, the “Population Mitochondria Different-Phenotype (%)” value [5] was 9% and 2%, the “Population Mitotic Cells (%)” value [5] was 27% and 20% and the “Population Normal (%)” value [5] was 99% and 98%. For the same molecule, the “Population Pyknosed Nuclei (%)” value [5] was 37% and 35%, the “Population Tubulin-Different-Phenotype (%)” value [5] was 69% and 25% and the “Total Cell Count” value [5] was 157 and 71. The “Population Apoptotic (%)” value [6] was 90% and 93%, the “Population Healthy Nuclei (%)” value [6] was 10% and 28% and the “Population Hoechst High Intensity Objects (%)” value [6] was 0%. For the same molecule, the “Population Membrane Permeable-Phenotype (%)” value [6] was 66% and 43%, the “Population Mitotic Cells (%)” value [6] was 10% and 6% and the “Population Normal (%)” value [6] was 100% and 99%. The “Population Pyknosed Nuclei (%)” value [6] was 33% and 61% and the “Population Tubulin-Different-Phenotype (%)” value [6] was 100% and 84%.
In the case of `Cc1cc(C2CCCNC2)ccc1Nc1ncc(Br)c(NCc2cccc3c2C(C)(C)C(=O)N3)n1` (stereo not drawn), the “Population Apoptotic (%)” value [1] is reported as 50% and 63%, the “Population Healthy Nuclei (%)” value [1] is reported as 57% and 78% and the “Population Hoechst High Intensity Objects (%)” value [1] is reported as 0%. For the same molecule, the “Population Membrane Permeable-Phenotype (%)” value [1] was 31% and 29%, the “Population Mitochondria Different-Phenotype (%)” value [1] was 9% and 19% and the “Population Mitotic Cells (%)” value [1] was 50% and 36%. For the same molecule, the “Population Normal (%)” value [1] was 100%, the “Population Pyknosed Nuclei (%)” value [1] was 10% and 11% and the “Population Tubulin-Different-Phenotype (%)” value [1] was 65% and 44%. The “Total Cell Count” value [1] was 56 and 99, the “Population Apoptotic (%)” value [2] was 82% and 73% and the “Population Fragmented Nuclei (%)” value [2] was 28% and 14%. The “Population Healthy Nuclei (%)” value [2] was 42% and 69%, the “Population Hoechst High Intensity Objects (%)” value [2] was 0% and the “Population Membrane Permeable-Phenotype (%)” value [2] was 24% and 20%. For the same molecule, the “Population Mitochondria Different-Phenotype (%)” value [2] was 56% and 54%, the “Population Mitotic Cells (%)” value [2] was 17% and 26% and the “Population Normal (%)” value [2] was 100%. For the same molecule, the “Population Pyknosed Nuclei (%)” value [2] was 28% and 16%, the “Population Tubulin-Different-Phenotype (%)” value [2] was 88% and 83% and the “Population Apoptotic (%)” value [3] was 70% and 51%. The “Population Healthy Nuclei (%)” value [3] was 54% and 72%, the “Population Hoechst High Intensity Objects (%)” value [3] was 1% and 0% and the “Population Membrane Permeable-Phenotype (%)” value [3] was 17% and 15%. For the same molecule, the “Population Mitochondria Different-Phenotype (%)” value [3] was 34% and 21%, the “Population Mitotic Cells (%)” value [3] was 30% and 48% and the “Population Normal (%)” value [3] was 98% and 100%. The “Population Pyknosed Nuclei (%)” value [3] was 18% and 21%, the “Population Tubulin-Different-Phenotype (%)” value [3] was 75% and 58% and the “Total Cell Count” value [3] was 54 and 125. For the same molecule, the “Population Apoptotic (%)” value [4] was 88% and 66%, the “Population Fragmented Nuclei (%)” value [4] was 27% and 10% and the “Population Hoechst High Intensity Objects (%)” value [4] was 0%. For the same molecule, the “Population Membrane Permeable-Phenotype (%)” value [4] was 66% and 31%, the “Population Mitochondria Different-Phenotype (%)” value [4] was 66% and 61% and the “Population Mitotic Cells (%)” value [4] was 12% and 33%. For the same molecule, the “Population Normal (%)” value [4] was 100% and 99%, the “Population Pyknosed Nuclei (%)” value [4] was 53% and 25% and the “Population Tubulin-Different-Phenotype (%)” value [4] was 88% and 82%. For the same molecule, the “Population Apoptotic (%)” value [5] was 87% and 70%, the “Population Fragmented Nuclei (%)” value [5] was 8% and 20% and the “Population Healthy Nuclei (%)” value [5] was 74% and 64%. The “Population Hoechst High Intensity Objects (%)” value [5] was 0% and 1%, the “Population Membrane Permeable-Phenotype (%)” value [5] was 13% and 14% and the “Population Mitochondria Different-Phenotype (%)” value [5] was 16% and 21%. The “Population Mitotic Cells (%)” value [5] was 12% and 30%, the “Population Normal (%)” value [5] was 100% and 98% and the “Population Pyknosed Nuclei (%)” value [5] was 17% and 15%. For the same molecule, the “Population Tubulin-Different-Phenotype (%)” value [5] was 63% and 46%, the “Total Cell Count” value [5] was 175 and 65 and the “Population Apoptotic (%)” value [6] was 91% and 87%. The “Population Fragmented Nuclei (%)” value [6] was 19% and 8%, the “Population Hoechst High Intensity Objects (%)” value [6] was 0% and 2% and the “Population Membrane Permeable-Phenotype (%)” value [6] was 100% and 43%. The “Population Mitochondria Different-Phenotype (%)” value [6] was 50% and 83%, the “Population Mitotic Cells (%)” value [6] was 8% and 12% and the “Population Normal (%)” value [6] was 100% and 97%. For the same molecule, the “Population Pyknosed Nuclei (%)” value [6] was 76% and 43% and the “Population Tubulin-Different-Phenotype (%)” value [6] was 100% and 82%.
